Shown are actives, neighbours in structure and some others; about 4.6% of the full set was active somewhere.
p47phox inh – inhibitors of human p47phox binding; P14598; p47phox/p22phox peptide binding, fluorescence polarization, 2 h; inhibition, % at 24.7 µM; 0.53% of 220,000 active; AID 1274;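 active = inhibition above about 30%, limit read from the data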;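 also: 0% = p47phox with labelled peptide and 100% = labelled peptide alone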
WT yeast gro inh – growth inhibition of WT yeast, mitochondrial fusion screen; inhibition, % at 10 µM; mitochondrial fusion phenotypic screen, WT strain; 2.1% of 190,000 active; in the data active = inhibition above about 58%; tested in S. cerevisiae
RAM network inh – yeast RAM network inhibition | 1.8% of 190,000 active | S. cerevisiae dse1pr::URA3 reporter, 5-FOA growth OD615, 2 d; analog-sensitive cbk1-as2 kinase mutant strain | AID 868 | inhibition, % at 50 µM;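 active = inhibition above a set limit, 3 SD over mean compound inhibition, cut at about 8.4% in these data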;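 also: 0% = DMSO-only wells with no growth and 100% = 10 µM 1-NA-PP1 full growth; inhibition rescues growth on 5-FOA so higher OD means more RAM inhibition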
Arbovirus anti – blocks arbovirus infection; arbovirus infection cell-based antiviral screen; inhibition, % at 10 µM; 0.37% of 200,000 active; AID 1251; in the data active = inhibition above about 30%
Biofilm kill mix – mixtures killing C. albicans biofilm; C. albicans biofilm persisters + clotrimazole, fluorescence viability; primary screen in compound mixtures of four per well; inhibition, % at 7.6 µM; 0.02% of 120,000 active; AID 1242;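 active = inhibition above 30.3% in the primary screen of four-compound pools, then above 30% when the compound was retested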;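 also: compounds exposed to preformed 24 h biofilms for 48 h; 0% = untreated biofilm control and 100% = clotrimazole plus chlorhexidine kill blank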
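Incubation: 24 h biofilm formation, then 48 h compound exposure, 37 °C | Material: C. albicans biofilms | Buffer or medium: RPMI/MOPS medium, pH 7.0 | Measured by: 2-h Alamar Blue fluorescence, 535/590 nm excitation/emission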
Hck-Nef inh – blocks Nef-activated human Hck kinase; 0.68% of 220,000 active; AID 463187; P08631; Recombinant Hck-YEEI plus Nef, Z-Lyte FRET kinase assay; inhibition, % at 20 µM;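 active = Hck-Nef kinase inhibition above about 50%, limit read from the data; inactive = inhibition below that limit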;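 also: 0% = DMSO with Hck plus Nef and 100% = Hck alone without Nef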
Target sequence (P08631 whole entry, looked up): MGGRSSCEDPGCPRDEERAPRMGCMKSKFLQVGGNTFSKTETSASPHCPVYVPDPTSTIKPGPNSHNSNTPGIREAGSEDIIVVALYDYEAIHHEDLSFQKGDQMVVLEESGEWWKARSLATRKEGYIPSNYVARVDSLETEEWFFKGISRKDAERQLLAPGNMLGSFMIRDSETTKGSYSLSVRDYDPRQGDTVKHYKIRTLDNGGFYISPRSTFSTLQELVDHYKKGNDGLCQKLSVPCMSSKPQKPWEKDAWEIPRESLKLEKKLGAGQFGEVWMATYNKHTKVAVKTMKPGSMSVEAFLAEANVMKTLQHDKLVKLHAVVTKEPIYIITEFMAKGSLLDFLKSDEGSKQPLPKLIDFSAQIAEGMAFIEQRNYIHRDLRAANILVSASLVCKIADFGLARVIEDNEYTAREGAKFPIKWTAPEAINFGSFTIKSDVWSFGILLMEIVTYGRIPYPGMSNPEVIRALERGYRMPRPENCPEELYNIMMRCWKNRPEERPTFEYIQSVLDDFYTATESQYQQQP
Active calls of the source: *; / = no result shown.

SMILES	p47phox inh	WT yeast gro inh	RAM network inh	Arbovirus anti	Biofilm kill mix	Hck-Nef inh
O=C(CSc1nc2cc(Cl)ccc2s1)c1cc2ccccc2o1	-155.7	40.5	9.4*	3.1	/	10.5
O=C(CSCC(=O)OCn1nnc2ccccc2c1=O)Nc1ccc(Cl)cc1	-7.4	69.9*	1.4	1.4	/	1.2
CC(C)C(NC(=S)NCc1ccccc1)C(=O)O (centres undefined)	-17.1	2.8	-1.1	-1.0	/	-1.3
CCOC(=O)c1c(-c2ccc(OC)cc2)csc1NC(=O)CSc1nnc(C)c(=O)[nH]1	-16.0	-20.6	5.4	0.1	12.4	-10.1
CC(C)CCN1C(=O)c2ccc(C(=O)Nc3c[nH]c(=O)[nH]c3=O)cc2C1=O	-0.2	-0.4	3.7	2.3	1.3	-1.9
CCC(=O)C1=C(O)C(c2cccc(Oc3ccccc3)c2)CCC1=O (centres undefined)	-1.3	63.2*	0.4	1.1	13.1	-20.4
COc1cc2c(cc1NC(=S)Nc1cccc3ccccc13)oc1ccccc12	-10.5	69.0*	4.2	-11.1	/	1.2
CCCCCCOc1ccc(/C(C)=N/NC2=NCCN2)cc1[N+](=O)[O-]	51.4*	65.2	0.8	-22.3	10.7	-9.2
O=C(O)CC/C(=C\c1ccc(Cl)c([N+](=O)[O-])c1)c1nc2ccccc2s1	-25.6	-34.5	10.7*	26.1	4.6	14.2
CCOC(=O)N1CCC(NC(=O)CCc2c(C)nc3c(c(C)nn3C(C)(C)C)c2C)CC1	-7.6	-6.8	2.0	1.7	/	0.8
CC(NC(=O)CCCN1C(=O)c2ccccc2C1=O)c1ccc2c(c1)CCCC2 (centres undefined)	-6.7	8.2	2.3	-4.5	/	3.0
COc1ccccc1-c1nnc(SCC(=O)Nc2c(Cl)cccc2Cl)o1	-7.5	-0.8	0.3	-10.1	/	0.0
CN(C)S(=O)(=O)c1cccc(C(=O)NCC2CCCO2)c1 (centres undefined)	-4.1	97.1*	0.9	-0.1	/	5.7
CCn1c(SCC(=O)Nc2oc(-c3ccccc3)c(-c3ccccc3)c2C#N)nnc1-c1ccco1	-16.1	4.2	8.8*	-9.9	/	2.0
Cc1cc(NCCCn2ccnc2)n2nc(C)c(-c3ccc(Cl)cc3)c2n1	1.7	64.5*	5.4	-27.4	/	-18.8
CC(=O)c1cccc(NS(=O)(=O)c2ccc(N/C=C/C(=O)c3ccc(F)cc3)cc2)c1	-17.7	-3.3	9.6*	1.9	-0.6	2.2
CCOc1ccc(C(=O)C(CCC(CN(C)C)C(=O)c2ccc(OCC)cc2)CN(C)C)cc1 (centres undefined)	-12.1	63.6*	-0.4	-34.8	16.9	0.1
COc1ccccc1CN1CCNC(=O)C1CC(=O)NCCc1cnccn1 (centres undefined)	12.5	7.0	0.1	2.8	4.3	9.5
On1c2c(c3c4nonc4ccc31)CCCC2	2.2	73.9*	-1.3	1.1	12.9	1.4
CN1N=C(c2ccc(Cl)cc2)CC(c2ccc(Cl)cc2)C1=O (centres undefined)	-6.5	65.0*	1.6	-14.9	6.0	18.8
C=CCNCCCOc1ccc(Cl)cc1C(C)(C)C	-10.2	74.5*	2.7	-43.3	9.4	20.0
C=CCn1c(SCc2c(C)noc2C)nnc1C1COc2ccccc2O1 (centres undefined)	-9.7	28.1	2.2	71.0*	/	-1.3
Cc1ccc(NC(=S)Nc2cccc3cnccc23)c(C)c1	-5.2	68.7*	0.2	-33.0	19.3	21.2
O=C1/C(=C/c2ccco2)SC(=S)N1C1CCS(=O)(=O)C1 (centres undefined)	-23.1	5.2	2.1	14.2	14.7	20.3
COc1ccc(NC(=S)N(Cc2ccc(N(C)C)cc2)Cc2ccco2)cc1	-7.4	11.1	0.5	6.9	0.3	1.6
SMILES	p47phox inh	WT yeast gro inh	RAM network inh	Arbovirus anti	Biofilm kill mix	Hck-Nef inh
Cc1ccccc1C(=O)Oc1ccc(Sc2ccc(O)cc2)cc1	-7.6	86.5*	11.4*	-18.4	/	3.7
Cc1cccc(NC(=O)CSc2nnc(-c3cnccn3)n2Cc2ccco2)c1	-12.6	0.3	9.9*	-1.5	/	1.3
C=CCSc1nc(N)c(C(=O)Nc2ccccc2)cc1C#N	5.2	16.0	9.8*	-5.9	/	-8.3
N#CCOC(=O)C1CSC2(c3ccc(Br)cc3)CCC(=O)N12 (centres undefined)	-16.3	-21.6	2.0	13.2	12.3	17.5
CCOC(=O)c1ccc(NC(=O)c2nc[nH]c2C(=O)N(C)Cc2ccccc2)cc1	0.0	/	/	/	9.9	26.0
COc1ccccc1CNC(=O)c1csc(Cc2ccc(Cl)cc2)n1	-21.7	27.8	8.7*	-11.8	/	0.4
Cn1c(Oc2ccc(F)cc2)c(C=O)c2ccccc21	2.2	-0.9	1.4	-8.8	12.9	22.2
CCOc1ccc(CC(=O)Nc2ccc(NC(=O)c3ccco3)cc2)cc1OCC	-0.6	-5.8	2.3	-3.5	13.5	18.0
CCOC(=O)c1cc2c(ccn2C)n1Cc1ccc(Cl)cc1	-0.5	46.8	1.4	1.4	14.5	-8.5
CCN(c1ccccc1)c1nc2ccsc2c(=O)s1	-15.0	56.2	8.5*	9.3	/	6.7
COc1ccc(NC(=O)COc2ccc(/C=N/O)cc2OC)cc1	-3.8	-23.7	-0.4	2.6	11.0	19.0
CCOc1ccc(C(=O)/C=C/Nc2ccc(S(=O)(=O)Nc3onc(C)c3C)cc2)cc1	-12.7	-11.4	5.8	13.7	-0.1	8.8
COc1ccc(-c2nc(N3CCCCCC3)sc2C(=O)c2ccccc2)cc1	1.0	10.4	7.2	-7.5	/	0.4
CCN1CCN(c2nc(-c3ccccc3)nc3ccccc23)CC1	-5.4	-9.8	0.0	-36.4	13.3	0.9
Cc1ccc(-n2c3nc(=O)[nH]c(=O)c-3cc3cc([N+](=O)[O-])ccc32)cc1C	-27.4	8.8	9.4*	25.0	11.6	2.0
N#Cc1c(NC(=O)CCN2C(=O)c3ccccc3C2=O)oc(-c2ccccc2)c1-c1ccccc1	-13.2	1.4	9.5*	2.0	/	1.4
C=CCN1C(=O)C(CC(=O)Nc2ccc(OC)cc2)SC1=Nc1ccc(S(N)(=O)=O)cc1 (centres undefined)	-10.5	-0.8	0.4	-3.5	8.6	13.8
O=C(Nc1ncc([N+](=O)[O-])s1)c1cccc([N+](=O)[O-])c1	-19.1	/	/	/	17.4	19.0
CCc1ccc(OC)c(-c2csc(N)n2)c1	-9.1	58.5*	0.7	9.4	8.1	20.0
COc1ccccc1NC(=O)c1c(Nc2ccccc2F)sc(C(=O)Nc2cccc(Cl)c2)c1N	-31.0	22.5	10.8*	4.1	12.0	2.1
COC(=O)C1C(O)C(C)C(O)C(C)(O)/C=C\C=C(/C)C(=O)Nc2c(C)c(OC(C)=O)c3c(c2O)C(=O)C(C)=C2OCOC(=C23)/C(C)=C/C(C)(O)C(O)C(C)C1O (centres undefined)	-2.6	/	/	/	23.2	12.3
Cc1ccc(-c2nc(NC(=O)CSc3cc(C)c4ccccc4n3)ns2)cc1	51.5*	-17.5	2.3	-17.1	4.3	3.4
O=C(NNc1c2ccccc2nc2ccccc12)c1ccccc1O	25.2	27.4	0.6	-7.3	10.8	57.6*
CCCc1ccc(Oc2cn[nH]c2-c2ccc(O)c(C)c2O)cc1	-8.7	82.7*	0.5	-43.3	/	-2.3
